Consider 7 compounds from ChEMBL document CHEMBL3045285, “Synthesis and insecticidal activities of novel anthranilic diamides containing modified N-pyridylpyrazoles” (2010).

Format in all cases: functional
The test system of assay [1] is Mythimna separata. In words: Insecticidal activity against fourth-instar larval stage of Mythimna separata (Oriental armyworm) in compound pretreated Zea mays L. Tangyu 10 leaves assessed as mortality at 10 mg/l at 25 +/-1 degC after 2 days. Put shortly: (§1)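 Greenhouse-reared fourth-instar oriental armyworm larvae. Corn (Tangyu 10) leaves laid on moist filter paper in Petri dishes, sprayed with test solution (200 mg/L solution diluted in distilled water), then air-dried. Ten larvae per dish. Held at 25 ± 1 °C; mortality scored dead/alive 2 days post-treatment. Triplicate treatments, Abbott-corrected, 0–100 scale.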

For assay [2], the system named is Plutella xylostella. In words: Insecticidal activity against second-instar larval stage of Plutella xylostella (diamondback moth) in cabbage leaves assessed as mortality at 20 mg/l at 25 +/-1 degC treated for 3 secs before larva infestation measured after 2 days by leaf-dip method. Particulars: 48 h. Put shortly: (§2)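 Greenhouse-reared diamondback moth larvae tested by leaf-dip method at 25 ± 1 °C. Test solution made at 200 mg/L, then diluted with distilled water to working concentrations. Mortality scored dead/alive, corrected with Abbott's formula and expressed on a 0–100 scale.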

For assay [3], the system named is Mythimna separata. In words: Insecticidal activity against fourth-instar larval stage of Mythimna separata (Oriental armyworm) in compound pretreated Zea mays L. Tangyu 10 leaves assessed as mortality at 200 mg/l at 25 +/-1 degC after 2 days. An outline of the steps: as §1
For assay [4], the system named is Mythimna separata. Briefly: Insecticidal activity against fourth-instar larval stage of Mythimna separata (Oriental armyworm) in compound pretreated Zea mays L. Tangyu 10 leaves assessed as mortality at 20 mg/l at 25 +/-1 degC after 2 days. An outline of the steps:
as §1

The subject of assay [5] is Plutella xylostella. Briefly: Insecticidal activity against second-instar larval stage of Plutella xylostella (diamondback moth) in cabbage leaves assessed as mortality at 2.5 mg/l at 25 +/-1 degC treated for 3 secs before larva infestation measured after 2 days by leaf-dip method. Particulars: 48 h. An outline of the steps: as §2
Assay [6] relates to Plutella xylostella. Briefly: Insecticidal activity against second-instar larval stage of Plutella xylostella (diamondback moth) in cabbage leaves assessed as mortality at 10 mg/l at 25 +/-1 degC treated for 3 secs before larva infestation measured after 2 days by leaf-dip method. The following applies: 48 h. An outline of the steps:
as §2

Assay [7] deals with Plutella xylostella. In words: Insecticidal activity against second-instar larval stage of Plutella xylostella (diamondback moth) in cabbage leaves assessed as mortality at 1 mg/l at 25 +/-1 degC treated for 3 secs before larva infestation measured after 2 days by leaf-dip method. The following applies: 48 h. Put shortly: as §2
For assay [8], the system named is Mythimna separata. In words: Insecticidal activity against fourth-instar larval stage of Mythimna separata (Oriental armyworm) in compound pretreated Zea mays L. Tangyu 10 leaves assessed as mortality at 50 mg/l at 25 +/-1 degC after 2 days. An outline of the steps: as §1
The test system of assay [9] is Plutella xylostella. Briefly: Insecticidal activity against second-instar larval stage of Plutella xylostella (diamondback moth) in cabbage leaves assessed as mortality at 5 mg/l at 25 +/-1 degC treated for 3 secs before larva infestation measured after 2 days by leaf-dip method. Particulars: 48 h. Put shortly: as §2
Assay [10] has as its system Mythimna separata. In words: Insecticidal activity against fourth-instar larval stage of Mythimna separata (Oriental armyworm) in compound pretreated Zea mays L. Tangyu 10 leaves assessed as mortality at 100 mg/l at 25 +/-1 degC after 2 days. An outline of the steps:
as §1

The test system of assay [11] is Mythimna separata. In words: Insecticidal activity against fourth-instar larval stage of Mythimna separata (Oriental armyworm) in compound pretreated Zea mays L. Tangyu 10 leaves assessed as mortality at 5 mg/l at 25 +/-1 degC after 2 days. An outline of the steps: as §1
Assay [12] relates to Plutella xylostella. In words: Insecticidal activity against second-instar larval stage of Plutella xylostella (diamondback moth) in cabbage leaves assessed as mortality at 0.25 mg/l at 25 +/-1 degC treated for 3 secs before larva infestation measured after 2 days by leaf-dip method. The following applies: 48 h. An outline of the steps:
as §2

Assay [13] concerns Plutella xylostella. In words: Insecticidal activity against second-instar larval stage of Plutella xylostella (diamondback moth) in cabbage leaves assessed as mortality at 0.5 mg/l at 25 +/-1 degC treated for 3 secs before larva infestation measured after 2 days by leaf-dip method. The following applies: 48 h. Put shortly: as §2
Assay [14] relates to Mythimna separata. Briefly: Insecticidal activity against fourth-instar larval stage of Mythimna separata (Oriental armyworm) in compound pretreated Zea mays L. Tangyu 10 leaves assessed as mortality at 2.5 mg/l at 25 +/-1 degC after 2 days. Put shortly: as §1
Assay [15] has as its system Plutella xylostella. In words: Insecticidal activity against second-instar larval stage of Plutella xylostella (diamondback moth) in cabbage leaves assessed as mortality at 0.125 mg/l at 25 +/-1 degC treated for 3 secs before larva infestation measured after 2 days by leaf-dip method. Particulars: 48 h. Put shortly:
as §2

What is called mortality is the percentage killed. As for `CC(=O)OCc1cc(C(=O)Nc2c(C)cc(Cl)cc2C(=O)NC(C)C)n(-c2ncccc2Cl)n1`, the mortality at 10 µg/mL in the assay on Mythimna separata [1] is 20%; in the assay with Plutella xylostella [6], 100%. Besides, the mortality at 20 µg/mL with Plutella xylostella [2] and in the assay on Mythimna separata [4] was 100% each time. In addition, the mortality at 200 µg/mL with Mythimna separata [3] worked out at 100%. The mortality at 2.5 µg/mL in the assay with Plutella xylostella [5] came out at 60%. For the same compound, the mortality at 1 µg/mL in the assay on Plutella xylostella [7] is 0%. Besides, the mortality at 50 µg/mL with Mythimna separata [8] worked out at 100%. Besides, the mortality at 5 µg/mL with Plutella xylostella [9] is 95%. Moreover, in the assay on Mythimna separata [10], the mortality at 100 µg/mL turned out to be 100%.
Take `CNC(=O)c1cc(Cl)cc(C)c1NC(=O)c1cc(CNC(=O)C(F)(F)F)nn1-c1ncccc1Cl`: the mortality at 10 µg/mL in the assay with Mythimna separata [1] and with Plutella xylostella [6] was 100% in each case. Besides, the mortality at 20 µg/mL in the assay with Plutella xylostella [2] and in the assay on Mythimna separata [4] was 100% in each case. The mortality at 200 µg/mL with Mythimna separata [3] is 100%. In the assay with Plutella xylostella [5], the mortality at 2.5 µg/mL is 100%. In addition, the figures for the mortality at 5 µg/mL in the assay with Mythimna separata [11] and in the assay with Plutella xylostella [9] were 40% and 100%, respectively. Besides, in the assay on Plutella xylostella [7], the mortality at 1 µg/mL is 80%. Also, the mortality at 50 µg/mL in the assay with Mythimna separata [8] came to 100%. Moreover, the mortality at 100 µg/mL with Mythimna separata [10] amounted to 100%. Besides, the mortality at 0.25 µg/mL in the assay on Plutella xylostella [12] worked out at 0%. In addition, the mortality at 0.5 µg/mL with Plutella xylostella [13] was 40%.
In the case of `CNC(=O)c1cc(Cl)cc(C)c1NC(=O)c1cc(CN=[N+]=[N-])nn1-c1ncccc1Cl`, the mortality at 10 µg/mL in the assay on Mythimna separata [1] and in the assay with Plutella xylostella [6] was 100% throughout. The mortality at 20 µg/mL in the assay on Plutella xylostella [2] and in the assay with Mythimna separata [4] was 100% in each case. Besides, the mortality at 200 µg/mL in the assay with Mythimna separata [3] amounted to 100%. Moreover, the mortality at 2.5 µg/mL stood at 100% with Plutella xylostella [5] and 40% in the assay with Mythimna separata [14]. The mortality at 5 µg/mL with Mythimna separata [11] and with Plutella xylostella [9] was 100% each time. In addition, the mortality at 1 µg/mL in the assay with Plutella xylostella [7] was 100%. The mortality at 50 µg/mL in the assay on Mythimna separata [8] was 100%. For the same compound, the mortality at 0.125 µg/mL in the assay with Plutella xylostella [15] worked out at 45%. The mortality at 100 µg/mL in the assay with Mythimna separata [10] turned out to be 100%. In addition, the mortality at 0.25 µg/mL with Plutella xylostella [12] is 75%. In the assay with Plutella xylostella [13], the mortality at 0.5 µg/mL turned out to be 100%.
Take `CC(=O)OCc1cc(C(=O)Nc2c(C)cccc2C(=O)NC(C)C)n(-c2ncccc2Cl)n1`: the mortality at 10 µg/mL with Mythimna separata [1] worked out at 0%; in the assay on Plutella xylostella [6], 60%. In addition, the mortality at 20 µg/mL in the assay with Plutella xylostella [2] and in the assay with Mythimna separata [4] was 100% in each case. In the assay on Mythimna separata [3], the mortality at 200 µg/mL is 100%. In addition, in the assay on Mythimna separata [8], the mortality at 50 µg/mL was found to be 100%. In addition, the mortality at 5 µg/mL in the assay with Plutella xylostella [9] came to 0%. Further, in the assay on Mythimna separata [10], the mortality at 100 µg/mL worked out at 100%.
In the case of `CC(=O)OCc1cc(C(=O)Nc2c(C)cc(Cl)cc2C(=O)NC2CC2)n(-c2ncccc2Cl)n1`, the figures for the mortality at 10 µg/mL with Mythimna separata [1] and in the assay on Plutella xylostella [6] were 0% and 100%, respectively. For the same compound, the mortality at 20 µg/mL in the assay with Plutella xylostella [2] and in the assay with Mythimna separata [4] was 100% in each case. The mortality at 200 µg/mL in the assay with Mythimna separata [3] amounted to 100%. The mortality at 2.5 µg/mL in the assay on Plutella xylostella [5] is 90%. Moreover, the mortality at 1 µg/mL in the assay with Plutella xylostella [7] was 60%. The mortality at 50 µg/mL in the assay with Mythimna separata [8] was 100%. The mortality at 5 µg/mL with Plutella xylostella [9] came to 100%. Moreover, the mortality at 100 µg/mL in the assay on Mythimna separata [10] amounted to 100%. For the same compound, the mortality at 0.25 µg/mL in the assay with Plutella xylostella [12] was 0%. For the same compound, in the assay with Plutella xylostella [13], the mortality at 0.5 µg/mL was 40%.
For the compound `CC(=O)OCc1cc(C(=O)Nc2c(C)cc(Cl)cc2C(=O)NC(C)(C)C)n(-c2ncccc2Cl)n1`, the mortality at 10 µg/mL in the assay on Mythimna separata [1] and in the assay with Plutella xylostella [6] was 100% in each case. Besides, the mortality at 20 µg/mL with Plutella xylostella [2] and in the assay on Mythimna separata [4] was 100% in each case. In addition, the mortality at 200 µg/mL with Mythimna separata [3] is 100%. Further, in the assay with Plutella xylostella [5], the mortality at 2.5 µg/mL stood at 95%. Besides, the mortality at 5 µg/mL turned out to be 20% in the assay with Mythimna separata [11] and 100% in the assay with Plutella xylostella [9]. In the assay with Plutella xylostella [7], the mortality at 1 µg/mL came to 70%. For the same compound, in the assay with Mythimna separata [8], the mortality at 50 µg/mL was found to be 100%. Besides, in the assay on Plutella xylostella [15], the mortality at 0.125 µg/mL was determined as 0%. Besides, the mortality at 100 µg/mL in the assay with Mythimna separata [10] was 100%. Moreover, in the assay with Plutella xylostella [12], the mortality at 0.25 µg/mL stood at 25%. The mortality at 0.5 µg/mL in the assay on Plutella xylostella [13] was 50%.
Regarding `CNC(=O)c1cc(Cl)cc(C)c1NC(=O)c1cc(COC(C)=O)nn1-c1ncccc1Cl`, the figures for the mortality at 10 µg/mL in the assay with Mythimna separata [1] and in the assay with Plutella xylostella [6] were 0% and 90%, respectively. The mortality at 20 µg/mL in the assay on Plutella xylostella [2] and in the assay on Mythimna separata [4] was 100% each time. The mortality at 200 µg/mL in the assay on Mythimna separata [3] stood at 100%. In the assay on Plutella xylostella [5], the mortality at 2.5 µg/mL turned out to be 45%. Moreover, the mortality at 1 µg/mL in the assay with Plutella xylostella [7] stood at 0%. The mortality at 50 µg/mL with Mythimna separata [8] was found to be 100%. Also, the mortality at 5 µg/mL in the assay with Plutella xylostella [9] was determined as 70%. Further, the mortality at 100 µg/mL in the assay on Mythimna separata [10] came out at 100%.
